Settings in all cases: in vivo
Data set [1] has as its system Rattus norvegicus. Briefly: Total Drug recovery in female Sprague-Dawley rat at 10 mg/kg, po administered as single dose via gavage measured after 168 hrs by liquid scintillation counting. It counts as ADME, organism-based. The arrangement: dose 10 mg/kg, dosed compound name [14C]lixivaptan, route oral. The procedure, abridged: (§1)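 Intact SD rats (3/gender) dosed by gavage with [14C]drug 10 mg/kg (10 ml/kg, pluronic F68/water), housed in metabolism cages; urine and feces at 0-8, 8-24 h, then every 24 h to 7 days. Urine counted by LSC; feces homogenized 20% w/w in water, combusted, trapped CO2 counted; cage wash/debris included; % of dose.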

In data set [2] the test system is Homo sapiens. Briefly: Total drug recovery in human at […], po administered as single dose measured after 168 hrs by liquid scintillation counting. In kind it is ADME, organism-based. The arrangement: dosed compound name [14C]lixivaptan, route oral. The essentials:
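Healthy male volunteers given a single 100 mg (200 μCi) oral dose as 2×50-mg capsules with 250 ml water, fasted ≥10 h before and 4 h after dosing. Urine collected at 0-4, 4-8, 8-12, 12-24 h, then every 24 h to 168 h; feces collected as passed to 168 h. Feces homogenized (20% w/w) and combusted; radioactivity measured by LSC.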

The nature of data set [3]: Drug recovery in urine of male beagle dog at 10 mg/kg, po administered as single dose via gavage measured after 168 hrs by liquid scintillation counting. In kind it is ADME, organism-based, Canis lupus familiaris. The arrangement: dose 10 mg/kg, dosed compound name [14C]lixivaptan, route oral. The procedure, abridged: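 Four male beagles got 10 mg/kg (2 ml/kg) [14C]drug suspension (5.0 mg/ml, pluronic F68/water, 1.04 µCi/mg) by gavage. Urine and feces collected over dry ice at 0-8, 8-24 h, then every 24 h to 7 days; urine by LSC, fecal homogenates combusted then LSC; cage wash/debris included; % of dose.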

Data set [4] is described as follows: Drug recovery in urine of female Sprague-Dawley rat at 10 mg/kg, po administered as single dose via gavage measured after 168 hrs by liquid scintillation counting. The arrangement: dose 10 mg/kg, dosed compound name [14C]lixivaptan, route oral. It counts as ADME, organism-based. The procedure, abridged:
as §1

The structures appear in SMILES notation.

On to `Cc1ccc(F)cc1[14C](=O)Nc1ccc(C(=O)N2Cc3cccn3Cc3ccccc32)c(Cl)c1`, for which the Radiolabel recovery in data set [1] was 103%; in data set [2] it was 84.2%; in data set [3] it was 7.95%; in data set [4], 7.6%.

These data come from ChEMBL document CHEMBL3525987, “Assessment of exposure of metabolites in preclinical species and humans at steady state from the single-dose radiolabeled absorption, distribution, metabolism, and excretion studies: a case study” (Drug Metab Dispos, 2012).
